# Source: PubChem
# Only some compounds are listed: those with a hit (about 2.1% of all), similar ones and a draw of the others.
# zfTRPN1 agonist: zebrafish TRPN1 channel agonists, primary screen, cell-based, HEK293, calcium fluorescence; activation, % at 3 µM; HEK293 zebrafish TRPN1-YFP, Fluo-8 calcium fluorescence; 100% = response to 87 µM carbachol; transient receptor potential cation channel N1 (TRPN1/NompC), Danio rerio; AID 1424, 2008; 220,000 compounds, 0.18% hits;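 active = activation above its plate's cutoff, the mean activation of test wells on that plate plus 3 SD, cut at about 19% in these data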;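 also: 0% = DMSO alone and 100% = 87 µM carbachol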
#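 Assay system: Zebrafish TRPN1-YFP in HEK293 cells | Incubation: Dye loading 1 h at 37 °C, then 30 min room temperature | Measured by: Kinetic Fluo-8 fluorescence, ex 470-495, em 515-575 nm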
# TRPML3 ag: human TRPML3 channel agonists, primary screen, cell-based, HEK293 TRPML3-YFP, Fluo-8 calcium fluorescence, 3 µM | Mucolipin-3 (Homo sapiens), Q8TDD5 | 100% = the carbachol control signal | activation, % at 3 µM | 220,000 compounds, 0.29% hits;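 active = activation above its plate's cutoff, the mean activation of the plate's test wells plus 3 SD, cut at about 12% in these data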;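 also: 0% = DMSO only wells and 100% = carbachol wells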
# Target sequence (Q8TDD5 whole entry, looked up): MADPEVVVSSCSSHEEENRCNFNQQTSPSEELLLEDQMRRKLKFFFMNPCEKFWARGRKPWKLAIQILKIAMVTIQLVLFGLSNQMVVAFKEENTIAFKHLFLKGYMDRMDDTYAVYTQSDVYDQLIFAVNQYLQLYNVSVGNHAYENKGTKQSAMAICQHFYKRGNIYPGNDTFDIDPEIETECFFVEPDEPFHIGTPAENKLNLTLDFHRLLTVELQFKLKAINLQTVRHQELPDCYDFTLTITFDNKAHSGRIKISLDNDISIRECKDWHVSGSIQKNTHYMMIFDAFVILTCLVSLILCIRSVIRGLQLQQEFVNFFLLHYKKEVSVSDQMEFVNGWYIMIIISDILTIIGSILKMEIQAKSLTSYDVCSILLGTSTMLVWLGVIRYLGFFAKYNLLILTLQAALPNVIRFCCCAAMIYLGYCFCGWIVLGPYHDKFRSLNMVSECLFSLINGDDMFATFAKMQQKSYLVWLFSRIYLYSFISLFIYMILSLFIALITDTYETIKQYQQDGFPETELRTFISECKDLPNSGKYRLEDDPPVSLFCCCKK
#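 Test system: TRPML3-YFP stable HEK293 cells. Doses: single point at 3 µM. Incubation: dye loading 1 h 37 °C then 30 min ambient, 125 s read. Signal: Fluo-8 calcium dye fluorescence, ex 470-495, em 515-575 nm. Measure: percent activation from peak-to-basal fluorescence ratio, scaled between DMSO and carbachol.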
# CRFBP-R2 block: antagonists of CRF-BP/CRF-R2 complex, primary screen, cell-based, HEK293, calcium dye fluorescence, uHTS | CRF-induced calcium fluorescence | inhibition, % at 11.8 µM | 350,000 compounds, 0.59% hits | AID 588475, 2011;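 active = inhibition of the ligand-induced calcium signal above about 50% at the single tested concentration, limit read from the data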
# VIM-2 inhibitor: VIM-2 metallo-beta-lactamase inhibitors, primary screen, biochemical, epi-absorbance readout, Pseudomonas aeruginosa enzyme | purified VIM-2, nitrocefin hydrolysis, epi-absorbance fluorescence | 290,000 compounds, 0.89% hits | inhibition, % at 5.6 µM;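 active = inhibition above the mean of all tested compounds plus 3 SD, cutoff set per screening run, cut at about 7.5% in these data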;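 also: red hydrolysis product quenches plate fluorescence so inhibitors raise well fluorescence; 0% = enzyme with DMSO and 100% = DMSO without enzyme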
# CRFR2-BP ag: agonists of CRF-BP/CRF-R2 complex, primary screen, cell-based, HEK293, calcium dye fluorescence, uHTS. CRF-binding protein / CRF receptor 2 complex (human). calcium dye fluorescence (FLIPR); percent of saturating CRF peptide response. activation, % at 13.2 µM. 350,000 compounds, 0.46% hits;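 active = activation of at least 50%, plus an integration ratio under a set limit after plate pattern correction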;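 also: plate controls were neutral control wells without compound for no effect and CRF at EC100 for full effect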
# IMP-1 inh: IMP-1 metallo-beta-lactamase inhibitors, primary screen, biochemical, epi-absorbance readout, Pseudomonas aeruginosa enzyme; metallo-beta-lactamase IMP-1 (Pseudomonas aeruginosa); AID 1556, 2009; purified IMP-1, nitrocefin hydrolysis, epi-absorbance fluorescence; 290,000 compounds, 0.45% hits; inhibition, % at 5.6 µM;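 active = inhibition above the mean plus 3 SD of all compounds in the same screening run, cut at about 4.5% in these data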;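 also: 0% = IMP-1 with DMSO and 100% = DMSO wells lacking enzyme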
#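 Assay system: purified recombinant IMP-1 beta-lactamase. Input: IMP-1 0.2 nM before substrate addition. Buffer or medium: Zinc- and detergent-supplemented HEPES buffer, pH 7.1. Schedule: 25 °C, 15 min preincubation, 25 min reaction. Signal: Epi-absorbance fluorescence, 480 nm excitation, 530 nm emission. Evaluation: percent inhibition from optical density relative to buffer-blank wells.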
# * marks the source's active call; other numbers are inactive results; · = no result given.
SMILES,zfTRPN1 agonist,TRPML3 ag,CRFBP-R2 block,VIM-2 inhibitor,CRFR2-BP ag,IMP-1 inh
CCCCC(=O)NC(=S)NNC(=O)c1ccc(OC)cc1,-1,0,31,-2,85*,-4
CCN1CCN(c2ncnc3sc(C)c(-c4ccccc4)c23)CC1,·,·,3,0,-1,0
COC1=CC(=Cc2c(N)n3nc(CC(=O)N4CCOCC4)sc3nc2=O)C=C(OC)C1=O,·,·,-109,3,151*,-1
COCCn1c2nc(=O)n(-c3ccccc3)c(=O)c-2nc2ccccc21,·,·,-168,·,194*,·
CCn1c(=O)c(CCC(=O)NCCN2CCOCC2)c(C)c2c(C)nn(-c3ccccc3)c21,·,·,-5,9.6*,0,-2
Cn1cnnc1SCC(C)(C)NS(=O)(=O)c1ccc(Cl)cc1,·,·,-3,-1,0,-2
COc1ccc(NC(=O)CCC(=O)c2cccs2)cc1S(=O)(=O)Nc1ccccc1Cl,1,1,6,-2,-4,5.2*
COCCNc1nc(SC)nc2sc3c(c12)CCN(C)C3,·,·,3,9.8*,1,0
CC(=O)N1CCN(c2ccc(Nc3nc(C)nc4c3oc3ccccc34)cc2)CC1,·,·,21,·,-2,·
Cc1c2cnn(CC(=O)NC3CCCC3)c(=O)c2c(C)n1Cc1ccccc1,·,·,111*,-2,-1,-1
COc1cc(/C=C2\SC(=S)N(NC(=O)c3cccnc3)C2=O)ccc1O,10,7,-1,-5,18,-5
[O-][n+]1c2c(c3c4non(O)c4ccc31)CCCC2,4,0,53*,-2,85*,-5
O=c1c2ccccc2nc2n1C(CBr)CN2 (stereo not drawn),1,1,65*,-2,-1,0
CN(C)c1ccc(NC2=C(Cl)C(=O)c3ccccc3C2=O)cc1,-2,-1,75*,-5,0,-6
COc1cccc(CC2(CO)CCCN(Cc3cc4ccccc4[nH]3)C2)c1 (stereo not drawn),7,3,-118,-2,120*,-2
CCCCCCCCCOC(=O)C[n+]1csc(CCO)c1C,2,-1,111*,-2,0,-1
COc1cc(C2C(C#N)=C(N)Oc3cc(N(C)C)ccc32)cc2c1OCO2 (stereo not drawn),2,2,-193,-2,158*,-2
N#CC1=C(N)Oc2ccc3ccc(O)cc3c2C1c1ccsc1 (stereo not drawn),11,4,-44,6,71*,17*
Cc1ccc(C(=O)C2CCN(CC(=O)N3CCN(c4ccc(F)cc4)CC3)CC2)cc1,0,1,2,-1,1,0
COc1ccc(-c2nnc(Nc3ccc(S(=O)(=O)Nc4nccs4)cc3)c3ccccc23)cc1,2,0,61*,-4,-4,-2
COc1ccccc1C(=O)NC1CC(C)(C)NC(C)(C)C1,·,·,11,-1,0,-1
CCc1ccc(NC(=O)c2cnc(N3CCN(c4ccccn4)CC3)c3ccccc23)cc1,3,2,-8,0,3,-1
Cc1nnsc1C(=O)N/N=C/c1ccc2ccccc2c1O,3,2,-170,-3,147*,-2
CCn1cc(C2=NOC(C(=O)Nc3ccccc3C(=O)OC)C2)c(C)n1 (stereo not drawn),2,1,52*,0,-5,0
CC(=O)C(=Cc1cn(-c2ccccc2)nc1-c1ccccc1)C(C)=O,0,0,-17,-3,-1,-3
SMILES,zfTRPN1 agonist,TRPML3 ag,CRFBP-R2 block,VIM-2 inhibitor,CRFR2-BP ag,IMP-1 inh
COc1cccc2c1C(=O)c1c(O)c3c(c(O)c1C2=O)CC(O)(C(C)=O)CC3OC1CC(N(C)C)C(O)C(C)O1 (stereo not drawn),·,·,-50,·,89*,·
Cc1ccc(S(=O)(=O)/N=C2/NC(=O)/C(=C/c3ccccc3)S2)cc1,-2,0,115*,2,-2,-4
COc1ccc(NC(=O)c2cccc([N+](=O)[O-])c2)cc1,0,1,-6,-6,1,-2
C=CCC1c2cccc(C(=O)O)c2C(=O)N1c1cccc(C)c1 (stereo not drawn),-1,1,-3,11*,-1,-6
COC(=O)c1ccc(CSc2nc3c(cnn3-c3ccc(F)cc3)c(=O)[nH]2)o1,0,1,52*,-2,-1,2
COc1ccc(C(=O)NCc2nnc(SCC(=O)N3CCCc4ccccc43)o2)cc1OC,0,1,5,1,1,0
CC(C)(C)c1ccc(N/N=C(\C#N)S(=O)(=O)C(C)(C)C)cc1,16,8,12,-2,28,-4
COC(=O)c1scc(C)c1NC(=O)c1ccccc1F,·,·,-179,-1,204*,-3
Cc1c(C(=O)Nc2ccc(S(=O)(=O)N3CCOCC3)cc2)cccc1[N+](=O)[O-],·,·,8,-3,-1,-3
O=C1CSC(=S)N1/N=C/c1ccc(C(F)(F)F)cc1,·,·,-23,-3,1,3
O=C(O)c1ccccc1SC1CC(=O)N(c2ccc3c(c2)OCO3)C1=O (stereo not drawn),0,1,6,0,-1,-2
O=C(CSc1nnnn1-c1ccc(F)cc1F)Nc1ccccc1F,·,·,7,0,-1,1
O=C(Nc1ccc(OCC(F)(F)C(F)F)c(C(F)(F)F)c1)c1ccccc1O,11,2,10,0,60*,1
O=C(O)C(CCCCN1C(=O)c2ccccc2C1=O)N1C(=O)c2ccccc2C1=O (stereo not drawn),0,0,-9,5,1,18*
NC(=O)C1=C(c2ccccc2)c2ccccc2C1=O,·,·,-68,·,67*,·
Cc1c(C#N)c(O)n(C)c(=O)c1N=Nc1ccc(S(N)(=O)=O)cc1,0,-1,6,10*,-1,-5
Cc1cc(=O)n2[nH]c(Nc3cccc(Cl)c3)nc2n1,·,·,-13,·,116*,·
COc1ccc(C=NNc2ccc([N+](=O)[O-])cc2S(=O)(=O)Nc2ccccc2C(=O)O)cc1OC,·,·,39,·,1,·
COc1ccc(NC(=O)CN(C)C(=O)Cc2n[nH]c(=O)c3ccccc23)cc1,·,·,16,·,-2,·
O=C1/C(=C\c2c(NCCOCCO)nc3ccccn3c2=O)SC(=S)N1Cc1ccco1,·,·,-97,1,102*,-3
O=C1/C(=C\c2ccc(O)cc2)SC(=S)N1/N=C/c1ccc(O)cc1,21*,7,-48,-3,37,-3
